Assay results published in ChEMBL document CHEMBL4118021, “Studies of TAK1-centered polypharmacology with novel covalent TAK1 inhibitors” (Bioorg Med Chem, 2017).

Experiments:
Type in all cases: cell-based
[1] = molecular target: Interferon-induced, double-stranded RNA-activated protein kinase (Homo sapiens) (UniProt P19525); experiment: Inhibition of PKR in human SKCO1 cells at 1 uM after 4 hrs using biotin labeled DLKPSNIFLVDTK probe by mass-spectrometric analysis relative to control
Method in brief: (§1)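 Live SK-CO-1 cells exposed to compound at 1 μM or DMSO for 4 h (KiNativ). Lysates then labeled with lysine-reactive ATP/ADP-biotin probe, and probe-labeled kinase peptides quantified by mass spectrometry. Percent inhibition of probe-dependent recovery calculated relative to DMSO-treated cells.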

[2] = molecular target: Cyclin-dependent kinase 16 (Homo sapiens) (UniProt Q00536); experiment: Inhibition of PCTAIRE1 in human SKCO1 cells at 1 uM after 4 hrs using biotin labeled DLKPQNLLINER probe by mass-spectrometric analysis relative to control; method in brief: as §1
Cyclin-dependent kinase 16 (Homo sapiens), sequence (Q00536 whole entry): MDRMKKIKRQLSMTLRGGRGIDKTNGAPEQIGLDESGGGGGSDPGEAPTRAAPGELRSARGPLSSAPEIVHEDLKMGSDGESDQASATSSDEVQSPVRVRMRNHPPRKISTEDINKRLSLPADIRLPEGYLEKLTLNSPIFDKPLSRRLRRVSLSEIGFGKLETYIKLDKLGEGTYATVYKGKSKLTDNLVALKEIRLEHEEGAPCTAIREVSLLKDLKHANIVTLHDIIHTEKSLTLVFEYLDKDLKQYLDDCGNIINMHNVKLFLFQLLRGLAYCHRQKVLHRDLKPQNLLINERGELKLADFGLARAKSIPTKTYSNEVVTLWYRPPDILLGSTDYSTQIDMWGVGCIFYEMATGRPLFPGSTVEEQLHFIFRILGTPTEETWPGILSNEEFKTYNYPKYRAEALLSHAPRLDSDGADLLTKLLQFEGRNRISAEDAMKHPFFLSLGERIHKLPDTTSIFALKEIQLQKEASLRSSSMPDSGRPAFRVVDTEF

[3] = molecular target: Ribosomal protein S6 kinase beta-2 (Homo sapiens) (UniProt Q9UBS0); experiment: Inhibition of p70S6Kb in human SKCO1 cells at 1 uM after 4 hrs using biotin labeled DLKPENIMLSSQGHIK probe by mass-spectrometric analysis relative to control; method in brief: as §1
[4] = molecular target: Ribosomal protein S6 kinase alpha-1 (Homo sapiens) (UniProt Q15418); experiment: Inhibition of RSK1 domain1 in human SKCO1 cells at 1 uM after 4 hrs using biotin labeled DLKPENILLDEEGHIK probe by mass-spectrometric analysis relative to control; conditions: pooled result: one value given for 3 cell lines, strains, targets or settings; method in brief: as §1
[5] = molecular target: 5'-AMP-activated protein kinase catalytic subunit alpha-1 (Homo sapiens) (UniProt Q13131); experiment: Inhibition of AMPKa1 in human SKCO1 cells at 1 uM after 4 hrs using biotin labeled DLKPENVLLDAHMNAK probe by mass-spectrometric analysis relative to control
5'-AMP-activated protein kinase catalytic subunit alpha-1 (Homo sapiens), sequence (Q13131 whole entry, looked up): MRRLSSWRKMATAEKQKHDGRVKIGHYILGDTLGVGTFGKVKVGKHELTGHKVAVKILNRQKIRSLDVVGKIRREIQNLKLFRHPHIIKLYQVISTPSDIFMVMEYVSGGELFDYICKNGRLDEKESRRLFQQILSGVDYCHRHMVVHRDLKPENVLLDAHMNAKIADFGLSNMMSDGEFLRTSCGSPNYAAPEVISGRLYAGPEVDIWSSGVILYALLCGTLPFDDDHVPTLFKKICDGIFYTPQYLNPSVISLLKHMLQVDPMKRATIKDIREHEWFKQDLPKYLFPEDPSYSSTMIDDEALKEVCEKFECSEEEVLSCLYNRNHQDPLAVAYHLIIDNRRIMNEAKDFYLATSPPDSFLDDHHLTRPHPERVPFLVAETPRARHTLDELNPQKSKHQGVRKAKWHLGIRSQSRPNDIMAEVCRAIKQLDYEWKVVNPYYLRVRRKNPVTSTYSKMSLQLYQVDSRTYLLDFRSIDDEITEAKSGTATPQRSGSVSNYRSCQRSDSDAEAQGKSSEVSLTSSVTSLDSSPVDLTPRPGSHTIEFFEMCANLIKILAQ
Method in brief: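 Live SK-CO-1 cells were treated 4 h with compound at 1 μM or DMSO, then lysed. Lysates were labeled with a lysine-reactive ATP/ADP-biotin probe and analysed by mass spectrometry. Percent inhibition is the loss of probe-dependent recovery of the kinase peptide relative to DMSO.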

[6] = molecular target: Cyclin-dependent kinase 1 (Homo sapiens) (UniProt P06493); experiment: Inhibition of CDC2 in human SKCO1 cells at 1 uM after 4 hrs using biotin labeled DLKPQNLLIDDK probe by mass-spectrometric analysis relative to control
Cyclin-dependent kinase 1 (Homo sapiens), sequence (P06493 whole entry, looked up): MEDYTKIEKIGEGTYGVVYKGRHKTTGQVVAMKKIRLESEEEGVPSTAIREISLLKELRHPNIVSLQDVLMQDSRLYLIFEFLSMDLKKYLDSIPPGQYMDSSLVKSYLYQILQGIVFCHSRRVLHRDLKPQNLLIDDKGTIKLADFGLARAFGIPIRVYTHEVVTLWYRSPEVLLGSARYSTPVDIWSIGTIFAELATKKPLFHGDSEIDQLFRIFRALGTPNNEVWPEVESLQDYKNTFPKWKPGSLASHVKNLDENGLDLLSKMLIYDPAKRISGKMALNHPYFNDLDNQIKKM

[7] = molecular target: Serine/threonine-protein kinase 10 (Homo sapiens) (UniProt O94804); experiment: Inhibition of LOK in human SKCO1 cells at 1 uM after 4 hrs using biotin labeled DLKAGNVLMTLEGDIR probe by mass-spectrometric analysis relative to control
Serine/threonine-protein kinase 10 (Homo sapiens), sequence (O94804 whole entry, looked up): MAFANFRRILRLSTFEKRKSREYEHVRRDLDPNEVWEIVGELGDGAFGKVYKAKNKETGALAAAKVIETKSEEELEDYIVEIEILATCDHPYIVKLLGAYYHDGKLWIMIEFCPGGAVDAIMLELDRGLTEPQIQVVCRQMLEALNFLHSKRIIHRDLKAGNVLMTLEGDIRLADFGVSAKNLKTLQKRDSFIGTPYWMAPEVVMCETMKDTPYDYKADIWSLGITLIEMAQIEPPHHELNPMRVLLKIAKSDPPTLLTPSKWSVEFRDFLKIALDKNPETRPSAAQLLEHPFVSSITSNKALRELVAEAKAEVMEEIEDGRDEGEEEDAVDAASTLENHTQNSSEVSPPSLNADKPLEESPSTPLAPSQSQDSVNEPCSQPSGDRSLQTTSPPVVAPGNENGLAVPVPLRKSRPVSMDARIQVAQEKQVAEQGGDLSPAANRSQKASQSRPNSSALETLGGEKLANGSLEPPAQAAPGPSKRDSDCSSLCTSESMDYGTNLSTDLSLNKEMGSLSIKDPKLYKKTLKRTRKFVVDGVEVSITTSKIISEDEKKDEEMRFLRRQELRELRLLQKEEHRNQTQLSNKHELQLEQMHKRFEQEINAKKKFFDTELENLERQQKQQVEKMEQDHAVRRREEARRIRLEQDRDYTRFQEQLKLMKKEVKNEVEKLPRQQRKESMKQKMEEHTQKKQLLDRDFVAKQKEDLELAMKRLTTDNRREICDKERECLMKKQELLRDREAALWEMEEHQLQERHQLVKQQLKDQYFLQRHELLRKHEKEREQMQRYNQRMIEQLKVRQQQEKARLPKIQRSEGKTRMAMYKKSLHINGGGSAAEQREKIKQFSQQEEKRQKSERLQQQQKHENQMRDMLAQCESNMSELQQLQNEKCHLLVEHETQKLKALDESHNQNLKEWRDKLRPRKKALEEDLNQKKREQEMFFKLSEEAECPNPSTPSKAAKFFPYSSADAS

[8] = molecular target: T1, Dual specificity mitogen-activated protein kinase kinase 7 (Homo sapiens) (UniProt O14733); experiment: Inhibition of MAP2K7 in human SKCO1 cells at 1 uM after 4 hrs using biotin labeled DVKPSNILLDER probe by mass-spectrometric analysis relative to control
T1 sequence (whole entry): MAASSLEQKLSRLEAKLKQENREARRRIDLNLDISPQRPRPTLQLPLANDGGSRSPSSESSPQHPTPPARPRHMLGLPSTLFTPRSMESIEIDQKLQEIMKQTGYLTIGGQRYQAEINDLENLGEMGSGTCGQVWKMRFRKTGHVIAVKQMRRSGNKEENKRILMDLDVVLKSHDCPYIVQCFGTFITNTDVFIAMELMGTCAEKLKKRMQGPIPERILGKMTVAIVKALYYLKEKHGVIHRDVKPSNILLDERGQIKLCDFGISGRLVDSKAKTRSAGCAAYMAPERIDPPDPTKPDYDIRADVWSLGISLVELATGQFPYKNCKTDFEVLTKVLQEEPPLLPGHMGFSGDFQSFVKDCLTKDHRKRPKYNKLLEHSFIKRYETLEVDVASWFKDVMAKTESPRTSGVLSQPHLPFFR

[9] = molecular target: T2, Serine/threonine-protein kinase LATS1 (Homo sapiens) (UniProt O95835); experiment: Inhibition of LATS1 in human SKCO1 cells at 1 uM after 4 hrs using biotin labeled ALYATKTLR probe by mass-spectrometric analysis relative to control
T2 sequence (whole entry): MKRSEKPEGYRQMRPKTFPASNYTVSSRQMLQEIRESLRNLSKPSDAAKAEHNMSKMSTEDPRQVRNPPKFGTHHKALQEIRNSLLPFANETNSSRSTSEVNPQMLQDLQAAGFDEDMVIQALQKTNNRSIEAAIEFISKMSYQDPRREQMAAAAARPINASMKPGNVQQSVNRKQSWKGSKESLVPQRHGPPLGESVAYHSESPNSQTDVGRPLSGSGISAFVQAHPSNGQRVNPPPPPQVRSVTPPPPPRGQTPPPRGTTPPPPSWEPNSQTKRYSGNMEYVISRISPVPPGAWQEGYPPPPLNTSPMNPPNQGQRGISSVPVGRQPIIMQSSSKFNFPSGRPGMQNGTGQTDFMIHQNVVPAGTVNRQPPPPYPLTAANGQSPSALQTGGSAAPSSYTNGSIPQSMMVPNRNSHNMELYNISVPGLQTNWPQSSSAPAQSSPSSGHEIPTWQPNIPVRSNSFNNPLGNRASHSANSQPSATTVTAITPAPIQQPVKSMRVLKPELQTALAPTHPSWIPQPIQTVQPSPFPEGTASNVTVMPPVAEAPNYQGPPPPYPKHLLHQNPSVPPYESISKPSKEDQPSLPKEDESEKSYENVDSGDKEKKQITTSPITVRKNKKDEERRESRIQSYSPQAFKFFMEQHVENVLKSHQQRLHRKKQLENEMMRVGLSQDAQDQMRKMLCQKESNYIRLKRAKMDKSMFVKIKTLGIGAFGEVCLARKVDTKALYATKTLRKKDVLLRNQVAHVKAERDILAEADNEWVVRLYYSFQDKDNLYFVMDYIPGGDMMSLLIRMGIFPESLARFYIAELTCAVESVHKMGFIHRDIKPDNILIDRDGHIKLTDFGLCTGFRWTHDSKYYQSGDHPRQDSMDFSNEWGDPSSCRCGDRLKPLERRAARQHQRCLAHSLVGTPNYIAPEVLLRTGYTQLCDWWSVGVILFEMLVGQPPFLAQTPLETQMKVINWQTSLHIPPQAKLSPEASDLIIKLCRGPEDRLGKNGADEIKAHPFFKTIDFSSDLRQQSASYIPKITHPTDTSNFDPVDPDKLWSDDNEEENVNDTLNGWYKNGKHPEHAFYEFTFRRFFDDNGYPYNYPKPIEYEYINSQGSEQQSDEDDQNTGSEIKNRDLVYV

[10] = molecular target: Serine/threonine-protein kinase MARK2 (Homo sapiens) (UniProt Q7KZI7); experiment: Inhibition of MARK2 in human SKCO1 cells at 1 uM after 4 hrs using biotin labeled DLKAENLLLDADMNIK probe by mass-spectrometric analysis relative to control
Serine/threonine-protein kinase MARK2 (Homo sapiens), sequence (Q7KZI7 whole entry): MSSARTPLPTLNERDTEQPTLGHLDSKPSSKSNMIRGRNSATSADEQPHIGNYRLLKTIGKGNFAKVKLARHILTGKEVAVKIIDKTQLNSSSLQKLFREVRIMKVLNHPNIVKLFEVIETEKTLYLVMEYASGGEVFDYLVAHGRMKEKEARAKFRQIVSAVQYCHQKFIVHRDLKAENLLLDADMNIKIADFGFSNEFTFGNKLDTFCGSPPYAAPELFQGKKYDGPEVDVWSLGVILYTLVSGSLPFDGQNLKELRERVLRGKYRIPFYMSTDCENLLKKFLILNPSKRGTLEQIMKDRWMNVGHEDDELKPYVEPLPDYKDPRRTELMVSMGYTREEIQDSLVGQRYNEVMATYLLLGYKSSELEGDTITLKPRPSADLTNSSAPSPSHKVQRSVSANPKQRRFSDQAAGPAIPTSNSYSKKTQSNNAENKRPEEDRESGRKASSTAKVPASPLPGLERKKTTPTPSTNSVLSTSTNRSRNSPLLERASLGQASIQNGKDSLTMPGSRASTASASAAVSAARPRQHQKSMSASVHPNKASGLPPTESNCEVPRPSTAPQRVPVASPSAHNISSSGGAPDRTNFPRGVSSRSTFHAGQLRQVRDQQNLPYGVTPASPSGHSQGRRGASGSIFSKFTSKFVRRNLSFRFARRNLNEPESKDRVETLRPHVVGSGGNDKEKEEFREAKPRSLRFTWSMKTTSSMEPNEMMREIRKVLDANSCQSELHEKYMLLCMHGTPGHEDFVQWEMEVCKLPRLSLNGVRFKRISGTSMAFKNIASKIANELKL

[11] = molecular target: Cyclin-dependent kinase 17 (Homo sapiens) (UniProt Q00537); experiment: Inhibition of PCTAIRE2 in human SKCO1 cells at 1 uM after 4 hrs using biotin labeled SKLTENLVALKEIR probe by mass-spectrometric analysis relative to control; method in brief: as §1
Cyclin-dependent kinase 17 (Homo sapiens), sequence (Q00537 whole entry, looked up): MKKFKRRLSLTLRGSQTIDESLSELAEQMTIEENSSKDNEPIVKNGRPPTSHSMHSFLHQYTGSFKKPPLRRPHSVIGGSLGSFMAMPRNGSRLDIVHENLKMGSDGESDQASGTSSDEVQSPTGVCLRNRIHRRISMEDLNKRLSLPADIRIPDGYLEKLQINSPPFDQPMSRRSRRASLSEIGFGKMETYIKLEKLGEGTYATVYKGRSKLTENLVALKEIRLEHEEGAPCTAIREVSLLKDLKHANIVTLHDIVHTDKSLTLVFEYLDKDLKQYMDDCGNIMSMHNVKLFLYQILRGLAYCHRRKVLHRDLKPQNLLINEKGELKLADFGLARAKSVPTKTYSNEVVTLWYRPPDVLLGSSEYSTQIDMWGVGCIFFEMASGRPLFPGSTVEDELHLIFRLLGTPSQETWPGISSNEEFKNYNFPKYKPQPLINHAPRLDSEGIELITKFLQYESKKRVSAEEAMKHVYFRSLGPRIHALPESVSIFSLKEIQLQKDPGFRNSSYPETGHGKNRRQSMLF

[12] = molecular target: MAP/microtubule affinity-regulating kinase 3 (Homo sapiens) (UniProt P27448); experiment: Inhibition of MARK3 in human SKCO1 cells at 1 uM after 4 hrs using biotin labeled DLKAENLLLDADMNIK probe by mass-spectrometric analysis relative to control
MAP/microtubule affinity-regulating kinase 3 (Homo sapiens), sequence (P27448 whole entry, looked up): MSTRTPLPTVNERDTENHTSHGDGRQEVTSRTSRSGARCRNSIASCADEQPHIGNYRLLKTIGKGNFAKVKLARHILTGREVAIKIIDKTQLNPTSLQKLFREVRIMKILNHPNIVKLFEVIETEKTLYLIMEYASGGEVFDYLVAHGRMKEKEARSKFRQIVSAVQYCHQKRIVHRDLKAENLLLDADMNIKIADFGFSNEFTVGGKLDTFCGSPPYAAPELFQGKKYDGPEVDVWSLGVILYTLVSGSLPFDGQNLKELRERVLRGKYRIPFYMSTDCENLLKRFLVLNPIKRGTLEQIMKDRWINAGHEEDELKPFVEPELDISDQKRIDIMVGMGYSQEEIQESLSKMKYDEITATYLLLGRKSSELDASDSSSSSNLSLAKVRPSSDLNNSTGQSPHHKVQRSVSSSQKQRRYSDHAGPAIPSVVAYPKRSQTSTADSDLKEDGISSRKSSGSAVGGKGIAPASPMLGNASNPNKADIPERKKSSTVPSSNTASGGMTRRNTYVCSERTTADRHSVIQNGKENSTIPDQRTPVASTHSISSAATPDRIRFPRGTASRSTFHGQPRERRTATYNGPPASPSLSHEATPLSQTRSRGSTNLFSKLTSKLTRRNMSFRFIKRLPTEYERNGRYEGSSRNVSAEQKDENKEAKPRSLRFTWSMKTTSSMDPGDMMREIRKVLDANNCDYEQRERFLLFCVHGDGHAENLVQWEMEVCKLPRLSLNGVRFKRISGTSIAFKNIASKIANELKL

Interferon-induced, double-stranded RNA-activated protein kinase (Homo sapiens), sequence (P19525 whole entry): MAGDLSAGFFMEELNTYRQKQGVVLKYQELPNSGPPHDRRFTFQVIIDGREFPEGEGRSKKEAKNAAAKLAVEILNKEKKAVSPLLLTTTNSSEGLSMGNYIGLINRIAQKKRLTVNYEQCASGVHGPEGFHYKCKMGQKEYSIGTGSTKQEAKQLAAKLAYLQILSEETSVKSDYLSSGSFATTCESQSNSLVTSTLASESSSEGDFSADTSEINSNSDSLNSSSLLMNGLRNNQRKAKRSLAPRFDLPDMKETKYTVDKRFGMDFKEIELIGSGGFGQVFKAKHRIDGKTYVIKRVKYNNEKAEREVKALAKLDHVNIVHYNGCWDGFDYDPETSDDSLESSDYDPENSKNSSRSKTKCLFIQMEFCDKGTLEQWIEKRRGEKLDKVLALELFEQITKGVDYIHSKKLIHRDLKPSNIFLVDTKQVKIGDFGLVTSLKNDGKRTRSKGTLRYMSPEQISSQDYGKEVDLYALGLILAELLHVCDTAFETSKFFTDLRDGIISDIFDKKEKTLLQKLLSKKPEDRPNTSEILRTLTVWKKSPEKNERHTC

Row | SMILES | inhibition [1] | inhibition [2] | inhibition [3] | inhibition [4] | inhibition [5] | inhibition [6] | inhibition [7] | inhibition [8] | inhibition [9] | inhibition [10] | inhibition [11] | inhibition [12]
1 | C=CC(=O)Nc1ccccc1Nc1nc(Nc2ccc(N3CCN(C)CC3)cc2)ncc1Cl | 2.6% | -3.2% | 3.3% | 42.5% | 76% | 47.7% | 40.4% | 13.7% | 17.5% | -7.2% | 3.7% | -7.2%
2 | COc1cc(O)c2c(c1)/C=C/C[C@H](O)[C@H](O)C(=O)/C=C\C[C@H](C)OC2=O | -6.6% | -6.3% | 54.6% | 65.4% | 33.6% | 46.6% | 21.4% | 18.6% | 9.9% | 3.6% | 21.2% | 3.6%
3 | C=CC(=O)Nc1ccccc1Oc1nc(Nc2cnn(CCOC)c2)ncc1Cl | 2.5% | -5.9% | -1.5% | 13% | 0.2% | 33.1% | 11.6% | 12.3% | 5.3% | -8.4% | 21.9% | -8.4%
